# Bioassay records: PubChem, several laboratories
# T cell HTS: T cell immune modulators affecting CD8 T cell-vesicle binding. 2C CD8+ T cell-vesicle binding, flow cytometry; stronger effect = lower value. response (vesicle binding), % at 7 µM. actives 0.068% (n = 330,000);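 active means response, share of CD8 T cells binding vesicles, and their 90th percentile fluorescence all below set limits, cut at about 80% in these data, passing the limit was not always enough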;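 further: values below 100% mean blocked vesicle binding to the CD8+ T cells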
#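 System: murine 2C transgenic CD8+ T lymphocytes; also added: QL9-loaded Drosophila micro-vesicles; times: binding 1.5 h at 37 °C; measured by: flow cytometry, PE anti-B7-1 (FL2) versus Alexa647 anti-CD8 (FL8), PFA-fixed; control set: Peptide-free naked vesicles (low) and QL9 vesicles with 0.7% DMSO vehicle (high)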
# HKDC1 inhibitor: blocks human hexokinase HKDC1 activity; recombinant HKDC1, G6PDH/diaphorase resazurin coupled fluorescence; Q2TB90; inhibition, % at 20 µM; actives 0.16% (n = 340,000);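 active means inhibition above about 35% when tested at 20 µM, limit read from the data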;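 further: plate controls were DMSO wells with enzyme for no effect and DMSO wells lacking enzyme for full effect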
# Target sequence (Q2TB90 whole entry, looked up): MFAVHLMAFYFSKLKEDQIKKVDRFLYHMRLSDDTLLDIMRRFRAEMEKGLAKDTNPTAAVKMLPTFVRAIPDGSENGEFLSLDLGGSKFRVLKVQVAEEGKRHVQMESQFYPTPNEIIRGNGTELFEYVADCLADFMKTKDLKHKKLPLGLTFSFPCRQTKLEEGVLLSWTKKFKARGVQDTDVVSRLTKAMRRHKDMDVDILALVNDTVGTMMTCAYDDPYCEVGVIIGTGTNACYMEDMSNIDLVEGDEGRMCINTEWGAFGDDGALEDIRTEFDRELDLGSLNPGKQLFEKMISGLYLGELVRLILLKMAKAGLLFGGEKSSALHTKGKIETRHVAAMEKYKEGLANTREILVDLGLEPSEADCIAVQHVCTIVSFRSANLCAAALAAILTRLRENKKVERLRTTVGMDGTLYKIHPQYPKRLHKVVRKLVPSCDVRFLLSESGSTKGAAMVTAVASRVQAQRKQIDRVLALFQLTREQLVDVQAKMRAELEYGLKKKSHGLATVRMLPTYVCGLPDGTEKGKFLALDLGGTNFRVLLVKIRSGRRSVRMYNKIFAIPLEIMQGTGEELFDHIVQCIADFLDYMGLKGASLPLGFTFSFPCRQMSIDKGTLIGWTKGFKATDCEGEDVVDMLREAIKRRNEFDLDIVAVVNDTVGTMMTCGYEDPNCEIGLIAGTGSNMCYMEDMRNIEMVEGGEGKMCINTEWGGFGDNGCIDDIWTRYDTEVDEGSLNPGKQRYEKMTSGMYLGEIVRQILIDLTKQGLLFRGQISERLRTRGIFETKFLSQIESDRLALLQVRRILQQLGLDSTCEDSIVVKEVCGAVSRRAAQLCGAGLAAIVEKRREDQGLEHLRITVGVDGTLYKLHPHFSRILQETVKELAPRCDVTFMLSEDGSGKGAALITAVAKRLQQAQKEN
#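 Material: recombinant HKDC1 hexokinase; Amount: HKDC1 at 5 µg/mL; Medium: Tris pH 8.0 buffer with MgCl2, Tween-20, BSA, BME; Schedule: 90 min reaction incubation at room temperature, dark; Technique: coupled resazurin fluorescence, excitation 525 nm, emission 613 nm.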
# ATG4B inhibitor: blocks human ATG4B protease cleavage of LC3 substrate. Q9Y4P1. ATG4B cleavage of LC3-PLA2, NBD-HPC fluorescence, 1 h. inhibition, % at 8.33 µM. actives 0.51% (n = 340,000). AID 504462; in the data active means inhibition above about 40%
# PKA-R2B act: activators of human PKA-R2B complex; actives 0.079% (n = 340,000); activation, % at 11.4 µM; P22694+P31323; PKA-R2B holoenzyme dissociation, Cy5-IP20 fluorescence polarization; R2B truncated from residue 108, S112A mutant; 0% DMSO only, 100% 113 µM cGMP;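 active means activation above a cutoff set at the mean over all compounds plus 3 SD, cut at about 18% in these data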;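 further: higher means more holoenzyme dissociation and a rise in polarization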
# PKA-R1A activ: PKA-R1A complex activation | P00514+P68181 | PKA-R1A dissociation, Cy5-IP20 fluorescence polarization; scaled: DMSO 0%, 113 µM cGMP 100% | activation, % at 11.4 µM | actives 0.083% (n = 340,000) | AID 504707;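 active means percent activation above the mean of all tested compounds plus 3 SD, cut at about 19% in these data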;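 further: higher means more PKAc released from R1A so a rise in polarization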
# PfGluPho inh: PfG6PD (Plasmodium falciparum) enzyme inhibition. AID 504690. inhibition, % at 20 µM. actives 0.78% (n = 350,000). PfGluPho enzyme, NADPH resazurin-diaphorase fluorescence;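 active means inhibition reaching at least a set limit at 20 µM in the primary screen, cut at about 59% in these data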;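 further: 0% = DMSO wells with substrate and 100% = DMSO wells lacking glucose-6-phosphate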
# PfG6PD confirm: confirmation of Plasmodium falciparum G6PD inhibitors. shares compounds with PfGluPho inh. inhibition, % at 20 µM. actives 34% (n = 2,400). recombinant PfGluPho, NADPH-diaphorase-resazurin fluorescence. AID 504753;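 active means inhibition of at least 50% at 20 µM in any single replicate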;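 further: 0% = DMSO with substrate and 100% = DMSO lacking glucose-6-phosphate substrate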
# Diaph ctr 10uM: counter-screen for P. falciparum G6PD inhibitors: diaphorase inhibitors, oxidizers; shares compounds with PfGluPho inh; diaphorase-coupled resazurin reduction, fluorescence, NADPH 10 uM; inhibition, % at 20 µM; actives 39% (n = 820); AID 504862;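 active means average inhibition reaching 50% or more with the compound at 20 µM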;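 further: resorufin red fluorescence formed as diaphorase reduces resazurin using NADPH; 0% = DMSO with enzyme and 100% = DMSO without enzyme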
# Diaphorase 30uM: diaphorase inhibition or oxidation at 30 uM NADPH; inhibition, % at 20 µM; shares compounds with PfGluPho inh; actives 29% (n = 820); Diaphorase/resazurin coupled assay, resorufin fluorescence;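 active means inhibition averaging 50% or more, tested at 20 µM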;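 further: 0% = DMSO with enzyme and 100% = DMSO wells lacking diaphorase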
# The depositor's hits bear a star; i = inactive; . = not tested or not shown. A selection: hits, their analogues and other compounds. The true share with any hit is near 1.6%.
SMILES,T cell HTS,HKDC1 inhibitor,ATG4B inhibitor,PKA-R2B act,PKA-R1A activ,PfGluPho inh,PfG6PD confirm,others
O=C(Nc1cccc(Cl)c1N1CCCCC1)c1ccc2c(c1)OCCO2,142,-7,36,7,4,8,.,
O=C(Cc1ccc(NC(=O)C2CCN(C(=O)C3CCCC3)CC2)cc1)Nc1cccc(C(=O)N2CCCCC2)c1,.,-4,-1,-7,-16,-17,.,
Cc1ccnc(N=O)c1,.,26,-3,-3,-2,53,.,
CCC(C)C1Nc2ccc(C(=O)NCCc3ccc(OC)c(OC)c3)cc2NC1=O (stereo not drawn),517,-3,-9,0,-1,-2,.,
Nc1nc(SCC(=O)Nc2ccccc2Sc2ccc(Cl)cc2)n[nH]1,0,1,-17,2,-6,110*,77*,Diaph ctr 10uM=73*;Diaphorase 30uM=54*
CCOC(=O)C(=CNc1ccc(N2CCCCC2)c(S(=O)(=O)Nc2ccccc2OC)c1)C(=O)OCC,.,-6,-7,-15,-6,65*,24,
Cc1ccc2nc(SCC(=O)NC3CCCc4ccccc43)[nH]c2c1 (stereo not drawn),250,-4,9,2,3,75*,59*,Diaph ctr 10uM=64*;Diaphorase 30uM=42
CN(C)c1ccc(C=c2c3ccccc3n3c2c2ccccc2[n+]3C)cc1,.,25,29,-18,-15,89*,88*,Diaph ctr 10uM=-20;Diaphorase 30uM=-1
Cc1ccc(C)c(-c2nnc(NC(=O)Cc3ccccc3)o2)c1,385,1,8,-3,-10,-31,.,
CC(=O)C1(O)C(C)CC2C3CC(F)C4(O)CC(O)CCC4(C)C3CCC21C (stereo not drawn),.,-4,-4,-3,0,-11,.,
CCN(CC)C1CCN(C(=O)c2ccc(OC3CCN(Cc4ccccn4)CC3)cc2)C1 (stereo not drawn),935,-5,1,-2,-8,-16,.,
CSc1ccccc1NC(=O)CSc1n[nH]c(N)n1,439,-2,2,4,0,-2,.,
COc1ccc(C2CC(=O)N3CN(Cc4ccco4)CSC3=C2C#N)cc1 (stereo not drawn),205,3,-1,-3,-2,59*,7,
COc1ccc(NC(=O)c2ccco2)cc1NC(=O)c1cccc(F)c1,.,-5,9,-7,3,-8,.,
CN(C)C1(CNC(=O)C2CCC(=O)N(CCc3ccc(Cl)cc3)C2)CCCCC1 (stereo not drawn),308,-8,1,-7,-5,-8,.,
CCOc1cc(C2CC(=O)N3CN(C4CCCCC4)CSC3=C2C#N)ccc1O (stereo not drawn),574,17,0,2,-12,76*,44,
O=C1C(=C(c2ccccc2)N2CCOCC2)Cc2ccccc21,.,.,.,2,1,66*,22,
O=C(CCN1C(=O)C2C3C=CC(C4CC34)C2C1=O)Nc1ccc(Cl)cc1O (stereo not drawn),224,1,-8,1,4,4,.,
Cc1ccc(CN2Cc3cccc4c3[C@@H](CC2=O)[C@H](O)[C@H](O)C4)cc1,212,-6,-8,3,8,-1,.,
O=C(Oc1c(Br)cc(C(=S)N2CCOCC2)cc1Br)c1ccc(Cl)cc1,168,2,2,-4,-2,67*,9,
Nc1cc(S(=O)(=O)N2CCOCC2)ccc1N1CCCCC1,382,-12,-8,-1,-5,69*,36,
CC(=O)c1cccc(NC(=O)c2cnn(-c3ccccc3)c2C)c1,234,6,3,-1,-7,75*,51*,Diaph ctr 10uM=41;Diaphorase 30uM=35
FC(F)(F)c1cccc(NC(=S)NCc2ccc(Cl)cc2)c1,214,-4,14,-12,1,14,.,
Cc1ccc2nc(-c3ccc(NC(=S)NC4CC(C)(C)NC(C)(C)C4)cc3)sc2c1,507,-5,14,3,4,93*,111*,Diaph ctr 10uM=-16;Diaphorase 30uM=-1
C#CCOC(=O)CN1C(=O)c2cccc3cccc(c23)C1=O,178,2,-4,9,-8,-5,.,
SMILES,T cell HTS,HKDC1 inhibitor,ATG4B inhibitor,PKA-R2B act,PKA-R1A activ,PfGluPho inh,PfG6PD confirm,others
CCn1cc(C(=O)OCC(=O)c2ccccc2)c(=O)c2ccc(C)nc21,.,2,7,-7,5,-19,.,
Cc1ccc(C2(c3ccc(C)cc3)CC2C(=O)Nc2ccc([N+](=O)[O-])cc2O)cc1 (stereo not drawn),601,-2,8,-7,-10,93*,19,
OC1COC(O)C(O)C1O (stereo not drawn),207,0,-1,2,-3,-10,.,
Cc1nnc(N/N=C/c2ccc(-c3ccc(Br)cc3)o2)n1N,317,5,-8,-9,-12,61*,48,
CC(NC(=O)C1CC=CCC1C(=O)O)C1CC2CCC1C2 (stereo not drawn),355,-3,-9,0,-15,12,.,
COc1ccc(N)cc1-n1c(C)ccc1C,397,14,-4,2,-5,78*,13,
NS(=O)(=O)c1ccc(Nc2nc(-c3ccc(O)cc3O)cs2)cc1,534,-9,-19,-1,-8,69*,-2,
Cc1ccc(/C=C/C(=O)N2CCN(S(=O)(=O)c3ccc(C)c(C)c3)CC2)o1,266,8,2,-4,0,62*,50*,Diaph ctr 10uM=-19;Diaphorase 30uM=-23
COc1ccc(OCC(=O)NCCC2=CCCCC2)c([N+](=O)[O-])c1,186,5,-8,-15,-13,-2,.,
Cc1c(C(=O)Nc2nc(-c3ccccn3)cs2)oc2ccccc12,876,-6,3,3,3,62*,25,
CC(C)c1nc2c(c(=O)c3ccccc3n2C)c(=O)n1-c1ccc(F)cc1,278,13,-8,10,11,9,.,
COc1ccc2c(c1)-c1ccccc1S(=O)(=O)N2C,240,5,-8,2,2,60*,30,
CCN(CC)S(=O)(=O)c1ccc(N2CCCC2)c(NC(=O)Cc2c(F)cccc2Cl)c1,316,-8,6,-3,-7,-9,.,
Nc1ccc(N2CCCC2)c(S(=O)(=O)Nc2cccc(C(F)(F)F)c2)c1,177,-2,-2,-1,5,80*,27,
Clc1cccc(-c2nn3c(Cn4cnc5ccccc54)nnc3s2)c1,.,4,-7,-8,-3,62*,25,
COc1ccc(Nc2nnc(-c3ccc(O)cc3)c3ccccc23)cc1,567,8,0,4,3,44,.,
